pKd: −log10 of the molar value. Several values for one entry are separate records, joined by “and”; a condition that tells them apart may be missing. Equal entries are not always repeated. Activity calls are given as the source filed them. The calls are words filed in the database; no cut-off is given here.
Tested on: not listed separately
Experiment: Retention time of the compound in 50 to 100% ACN/Water/0.1%TFA by RP-HPLC analysis
Format: physicochemical
Conditions: buffer
Procedure, shortened: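 RP-HPLC run with a 50 to 100% ACN/water/0.1% TFA gradient over 25 min; retention times and isomer ratios taken from the reaction mixture.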

| Compound | Retention_time |
| --- | --- |
| COc1ccc(C/C(=N/Nc2nc(-c3ccc(Cl)c(Cl)c3)cs2)C(=O)O)cc1[N+](=O)[O-] | 10.68 min |
| O=C(O)/C(Cc1ccc(C(F)(F)F)cc1)=N\Nc1nc(-c2ccc(Cl)c(Cl)c2)cs1 | 10.53 min |
| O=C(O)/C(Cc1ccc(C(F)(F)F)cc1)=N/Nc1nc(-c2ccc(Cl)c(Cl)c2)cs1 | 10.59 min |
| O=C(O)/C(Cc1cccc([N+](=O)[O-])c1)=N\Nc1nc(-c2ccc(Cl)c(Cl)c2)cs1 | 8.36 min |
| O=C(O)/C(Cc1ccc(F)c([N+](=O)[O-])c1)=N\Nc1nc(-c2ccc(Cl)c(Cl)c2)cs1 | 8.4 min |
| O=C(O)/C(Cc1ccccc1[N+](=O)[O-])=N/Nc1nc(-c2ccc(N3CCOCC3)cc2)cs1 | 15.082 min |
| O=C(O)/C(Cc1ccccc1[N+](=O)[O-])=N\Nc1nc(-c2ccc(N3CCOCC3)cc2)cs1 | 12.32 min |
| O=C(O)/C(Cc1ccccc1[N+](=O)[O-])=N/Nc1nc(-c2ccc3ccccc3c2)cs1 | 7.27 min |
| O=C(O)/C(Cc1ccc(Cl)cc1)=N\Nc1nc(-c2ccc(Cl)c(Cl)c2)cs1 | 10.09 min |
| O=C(O)/C(Cc1ccc(O)c([N+](=O)[O-])c1)=N/Nc1nc(-c2ccc(Cl)c(Cl)c2)cs1 | 7.82 min |
| O=C(O)/C(Cc1ccccc1[N+](=O)[O-])=N\Nc1nc(-c2ccc(-c3ccccc3)cc2)cs1 | 7.23 min |
| O=C(O)/C(Cc1ccccc1[N+](=O)[O-])=N/Nc1nc(-c2ccc(C3CCCCC3)cc2)cs1 | 12.013 min |
| O=C(O)/C(Cc1ccc(O)cc1)=N\Nc1nc(-c2ccc(Cl)c(Cl)c2)cs1 | 14.28 min |
| Nc1ccc(C/C(=N/Nc2nc(-c3ccc(Cl)c(Cl)c3)cs2)C(=O)O)cc1[N+](=O)[O-] | 15.08 min |
| O=C(O)/C(Cc1ccc(Cl)c([N+](=O)[O-])c1)=N\Nc1nc(-c2ccc(Cl)c(Cl)c2)cs1 | 9.449 min |
| O=C(O)/C(Cc1cccc([N+](=O)[O-])c1)=N/Nc1nc(-c2ccc(Cl)c(Cl)c2)cs1 | 7.19 min |
| O=C(O)/C(Cc1ccc(F)cc1)=N/Nc1nc(-c2ccc(Cl)c(Cl)c2)cs1 | 7.47 min |
| O=C(O)/C(Cc1ccccc1[N+](=O)[O-])=N\Nc1nc(-c2ccc(C3CCCCC3)cc2)cs1 | 11.636 min |
| O=C(O)/C(Cc1ccccc1)=N\Nc1nc(-c2ccc(Cl)c(Cl)c2)cs1 | 10.56 min |
| O=C(O)/C(Cc1ccc(C(=O)O)cc1)=N/Nc1nc(-c2ccc(Cl)c(Cl)c2)cs1 | 5.62 min |
| O=C(O)/C(Cc1ccc(F)c([N+](=O)[O-])c1)=N/Nc1nc(-c2ccc(Cl)c(Cl)c2)cs1 | 15.54 min |
| O=C(O)/C(Cc1ccccc1[N+](=O)[O-])=N\Nc1nc(-c2ccc(Cl)c(Cl)c2)cs1 | 13.69 min |
| O=C(O)/C(Cc1ccccc1[N+](=O)[O-])=N/Nc1nc(-c2ccc(Cl)c(Cl)c2)cs1 | 8.68 min |

Continued, values first:

| Retention_time | Compound |
| --- | --- |
| 5.899 min | O=C(O)/C(Cc1ccccc1[N+](=O)[O-])=N\Nc1nc(-c2ccc3ccccc3c2)cs1 |
| 9.437 min | O=C(O)/C(Cc1ccc(Cl)c([N+](=O)[O-])c1)=N/Nc1nc(-c2ccc(Cl)c(Cl)c2)cs1 |
| 14.28 min | O=C(O)/C(Cc1ccc(O)cc1)=N/Nc1nc(-c2ccc(Cl)c(Cl)c2)cs1 |
| 8.007 min | COc1ccc(C/C(=N\Nc2nc(-c3ccc(Cl)c(Cl)c3)cs2)C(=O)O)cc1[N+](=O)[O-] |
| 7.82 min | O=C(O)/C(Cc1ccc(O)c([N+](=O)[O-])c1)=N\Nc1nc(-c2ccc(Cl)c(Cl)c2)cs1 |
| 7.92 min | O=C(O)/C(Cc1ccc(F)cc1)=N\Nc1nc(-c2ccc(Cl)c(Cl)c2)cs1 |
| 8.01 min | O=C(O)/C(Cc1ccc([N+](=O)[O-])cc1)=N\Nc1nc(-c2ccc(Cl)c(Cl)c2)cs1 |
| 8.16 min | O=C(O)/C(Cc1ccc([N+](=O)[O-])cc1)=N/Nc1nc(-c2ccc(Cl)c(Cl)c2)cs1 |
| 8.7 min | O=C(O)/C(Cc1ccccc1)=N/Nc1nc(-c2ccc(Cl)c(Cl)c2)cs1 |
| 8.13 min | O=C(O)/C(Cc1ccc(C(=O)O)cc1)=N\Nc1nc(-c2ccc(Cl)c(Cl)c2)cs1 |

Tested on: not listed separately
Experiment: Retention time of the compound in 0 to 70% ACN/Water/0.1%TFA by RP-HPLC analysis
Format: physicochemical
Conditions: buffer

| Compound | Retention_time |
| --- | --- |
| Nc1ccc(-c2csc(N/N=C(/Cc3ccccc3[N+](=O)[O-])C(=O)O)n2)cc1 | 12.98 min |
| O=C(O)/C(Cc1ccccc1[N+](=O)[O-])=N\Nc1nc(-c2ccc(C(=O)O)cc2)cs1 | 16.77 min |
| O=C(O)/C(Cc1ccccc1[N+](=O)[O-])=N\Nc1nc(-c2ccccc2)cs1 | 12.958 min |
| O=C(O)/C(Cc1ccccc1[N+](=O)[O-])=N\Nc1nc(-c2ccc(O)cc2)cs1 | 16.47 min |

Next, values leading:

| Retention_time | Compound |
| --- | --- |
| 14.54 min | O=C(O)/C(Cc1ccccc1[N+](=O)[O-])=N/Nc1nc(-c2ccc(C(=O)O)cc2)cs1 |
| 16.48 min | O=C(O)/C(Cc1ccccc1[N+](=O)[O-])=N/Nc1nc(-c2ccc(O)cc2)cs1 |
| 11.06 min | Nc1ccc(-c2csc(N/N=C(\Cc3ccccc3[N+](=O)[O-])C(=O)O)n2)cc1 |
| 15.796 min and 16.484 min | O=C(O)/C(Cc1ccccc1[N+](=O)[O-])=N/Nc1nc(-c2ccccc2)cs1 |

Molecular target: T1, Eukaryotic translation initiation factor 4E (Homo sapiens, UniProt P06730)
Experiment: Inhibition of eIF4E/eIF4G interaction in human CRL2813 cells assessed as increase in eIF4E/BP1 complex at 30 uM after 6 hrs by Western blotting analysis relative to control
Format: cell-based
Conditions: not given
Procedure, shortened: (§1)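 CRL-2813 melanoma cells incubated 6 h with 30 µM compound or DMSO vehicle, harvested, lysed by freeze-thaw; lysate bound to m7GTP-Sepharose 1 h at 4°C, beads washed, eluted with free m7GTP; retentate resolved by SDS-PAGE and immunoblotted for eIF4E, eIF4G (monoclonal) and 4E-BP1 (polyclonal). Blots quantified; mean of three independent pull-downs, error ±S.E.M.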

T1 sequence (P06730 whole entry): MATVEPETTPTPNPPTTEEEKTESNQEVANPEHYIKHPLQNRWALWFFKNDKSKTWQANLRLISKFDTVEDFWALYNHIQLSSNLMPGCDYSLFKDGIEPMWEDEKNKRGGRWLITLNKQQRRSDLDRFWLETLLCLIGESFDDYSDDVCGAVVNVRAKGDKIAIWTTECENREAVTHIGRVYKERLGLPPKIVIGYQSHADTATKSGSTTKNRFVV

| inhibition | Compound |
| --- | --- |
| Active | Nc1ccc(C/C(=N/Nc2nc(-c3ccc(Cl)c(Cl)c3)cs2)C(=O)O)cc1[N+](=O)[O-] |

Molecular target: T1, Eukaryotic translation initiation factor 4E
Experiment: Inhibition of eIF4E/eIF4G interaction in human CRL2813 cells assessed as reduction of eIF4E/eIF4G complex at 30 uM after 6 hrs by Western blotting analysis relative to control
Format: cell-based
Conditions: not given
Procedure, shortened: as §1

| inhibition | Compound |
| --- | --- |
| Active | Nc1ccc(C/C(=N/Nc2nc(-c3ccc(Cl)c(Cl)c3)cs2)C(=O)O)cc1[N+](=O)[O-] |

Molecular target: T1, Eukaryotic translation initiation factor 4E
Experiment: Binding affinity to human full length recombinant GST-tagged eIF4E expressed in Escherichia coli BL21(DE3) by intrinsic tryptophan fluorescence quenching method
Conditions: not given

| pKd | Compound |
| --- | --- |
| 5.30 | Nc1ccc(C/C(=N/Nc2nc(-c3ccc(Cl)c(Cl)c3)cs2)C(=O)O)cc1[N+](=O)[O-] |
| 4.44 | O=C(O)/C(Cc1ccccc1[N+](=O)[O-])=N\Nc1nc(-c2ccc(O)cc2)cs1 |

Tested on: not listed separately
Experiment: Retention time of the compound in 0 to 100% ACN/Water/0.1%TFA by RP-HPLC analysis
Format: physicochemical
Conditions: buffer
Procedure, shortened: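 Reverse-phase HPLC, linear gradient 0 to 100% ACN/water/0.1% TFA over 25 min; isomer retention times and ratios measured in the reaction mixture.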

| Compound | Retention_time |
| --- | --- |
| O=C(O)/C(Cc1ccc(O)cc1)=N\Nc1nc(-c2ccc(Cl)c(Cl)c2)cs1 | 18.74 min |
| O=C(O)/C(Cc1ccccc1[N+](=O)[O-])=N\Nc1nc(-c2ccccc2)cs1 | 16.98 min |

More lines, now with the values ahead:

| Retention_time | Compound |
| --- | --- |
| 16.63 min | O=C(O)/C(Cc1ccc(O)cc1)=N/Nc1nc(-c2ccc(Cl)c(Cl)c2)cs1 |
| 15.8 min | O=C(O)/C(Cc1ccccc1[N+](=O)[O-])=N/Nc1nc(-c2ccccc2)cs1 |

Tested on: not listed separately
Experiment: Retention time of the compound in 30 to 100% ACN/Water/0.1%TFA by RP-HPLC analysis
Format: physicochemical
Conditions: buffer
Procedure, shortened: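 Reverse-phase HPLC, 30 to 100% ACN/water/0.1% TFA gradient in 25 min; retention times and E/Z ratios determined on the reaction mixture.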

| Compound | Retention_time | Retention time |
| --- | --- | --- |
| [N-]=[N+]=Nc1ccc(-c2csc(N/N=C(\Cc3ccccc3[N+](=O)[O-])C(=O)O)n2)cc1 | 11.722 min | – |
| Nc1ccc(C/C(=N\Nc2nc(-c3ccc(Cl)c(Cl)c3)cs2)C(=O)O)cc1[N+](=O)[O-] | 12.3 min | – |
| O=C(O)/C(Cc1ccccc1[N+](=O)[O-])=N/Nc1nc(-c2ccc3ccccc3c2)cs1 | 11.72 min | – |
| O=C(O)/C(Cc1ccc(Br)cc1[N+](=O)[O-])=N/Nc1nc(-c2ccc(Cl)c(Cl)c2)cs1 | 15.542 min | – |
| Nc1ccc(C/C(=N/Nc2nc(-c3ccc(Cl)c(Cl)c3)cs2)C(=O)O)cc1[N+](=O)[O-] | 15.09 min | – |
| O=C(O)/C(Cc1ccc(C(=O)O)cc1[N+](=O)[O-])=N\Nc1nc(-c2ccc(Cl)c(Cl)c2)cs1 | – | 12.5 min |

Now from value to molecule:

| Retention_time | Retention time | Compound |
| --- | --- | --- |
| 11.814 min | – | O=C(O)/C(Cc1ccc(C(=O)O)cc1[N+](=O)[O-])=N/Nc1nc(-c2ccc(Cl)c(Cl)c2)cs1 |
| 10 min | – | O=C(O)/C(Cc1ccccc1[N+](=O)[O-])=N/Nc1nc(-c2ccc(Br)cc2)cs1 |
| 5.328 min | – | Nc1ccc(C/C(=N/Nc2nc(-c3ccc(Cl)c(Cl)c3)cs2)C(=O)O)cc1 |
| 8.828 min | – | O=C(O)/C(Cc1ccccc1[N+](=O)[O-])=N\Nc1nc(-c2ccc(N3CCCC3)cc2)cs1 (mixture of isomers) |
| 13.435 min | – | [N-]=[N+]=Nc1ccc(-c2csc(N/N=C(/Cc3ccccc3[N+](=O)[O-])C(=O)O)n2)cc1 |
| 12.48 min | – | O=C(O)/C(Cc1ccccc1[N+](=O)[O-])=N\Nc1nc(-c2ccc(Br)cc2)cs1 |

From ChEMBL document CHEMBL3351917, “Structure-activity relationship study of 4EGI-1, small molecule eIF4E/eIF4G protein-protein interaction inhibitors” (Eur J Med Chem, 2014)
